Assay results reported in ChEMBL document CHEMBL1122990, “Cyclic melanotropins. 9. 7-D-Phenylalanine analogues of the active-site sequence” (J Med Chem, 1985).

Assays:
[1] = system: lizara; test: Potency in the lizard (Anolis carolinensis) skin bioassay relative to alpha-MSH; type: functional
In short: (§1)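 In vitro Anolis carolinensis skin bioassay scoring melanosome dispersion as skin darkening. Solutions were made by serial dilution from a 10⁻⁴ M stock. Potency was calculated along the linear portion of the dose-response curve and standardized to α-MSH = 1.00.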

[2] = system: frog; test: Potency in the frog (Rana pipiens) skin bioassay relative to alpha-MSH; type: functional
In short: as §1, with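 “Rana pipiens” for “Anolis carolinensis”, “stock. Responses are the mean ± SE of 6 or more skins.” for “stock.”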

Compound: CC(=O)N[C@H]1CSSC[C@@H](C(=O)N[C@@H](CCCCN)C(N)=O)NC(=O)[C@H](Cc2c[nH]c3ccccc23)NC(=O)[C@H](CCCN=C(N)N)NC(=O)[C@H](Cc2ccccc2)NC(=O)[C@H](Cc2c[nH]cn2)NC(=O)[C@H](CCC(=O)O)NC1=O
- Potency [1]: 0.07
- Potency [2]: 0.16

Compound: CC(=O)N[C@@H](CO)C(=O)N[C@@H](Cc1ccc(O)cc1)C(=O)N[C@@H](CO)C(=O)N[C@H]1CSSC[C@@H](C(=O)N[C@@H](CCCCN)C(=O)N2CCC[C@H]2C(=O)N[C@H](C(N)=O)C(C)C)NC(=O)[C@H](Cc2c[nH]c3ccccc23)NC(=O)[C@@H](CCCN=C(N)N)NC(=O)[C@H](Cc2ccccc2)NC(=O)[C@@H](Cc2c[nH]cn2)NC(=O)[C@H](CCC(=O)O)NC1=O
- Potency [1]: 2
- Potency [2]: 10

Compound: CC(=O)N[C@H]1CSSC[C@@H](C(N)=O)NC(=O)[C@H](Cc2c[nH]c3ccccc23)NC(=O)[C@H](CCCN=C(N)N)NC(=O)[C@@H](Cc2ccccc2)NC(=O)[C@H](Cc2c[nH]cn2)NC(=O)[C@H](CCC(=O)O)NC1=O
- Potency [1]: 0.5
- Potency [2]: 0.75

Compound: CC(=O)N[C@H]1CSSC[C@@H](C(=O)N[C@@H](CCCCN)C(N)=O)NC(=O)[C@H](Cc2c[nH]c3ccccc23)NC(=O)[C@H](CCCN=C(N)N)NC(=O)[C@@H](Cc2ccccc2)NC(=O)[C@H](Cc2c[nH]cn2)NC(=O)[C@H](CCC(=O)O)NC1=O
- Potency [1]: 3
- Potency [2]: 2.5

Compound: CC(=O)N[C@H]1CSSC[C@@H](C(N)=O)NC(=O)[C@H](Cc2c[nH]c3ccccc23)NC(=O)[C@H](CCCN=C(N)N)NC(=O)[C@H](Cc2ccccc2)NC(=O)[C@H](Cc2c[nH]cn2)NC(=O)[C@H](CCC(=O)O)NC1=O
- Potency [1]: 0.003
- Potency [2]: 0.06
